CHO parental Ca: signal in parental CHO cells, OX1R antagonist counter-screen | inhibition, % at 5.6 µM | actives 0.63% (n = 330,000) | parental CHO-K1, ATP-induced calcium, Fluo-8 fluorescence;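 active = inhibition above that plate's mean sample inhibition plus 3 SD, cut at about 26% in these data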;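 also: 0% = ATP-challenged DMSO wells and 100% = DMSO wells without ATP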
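Assay system: untransfected parental CHO cell line. Also added: ATP agonist challenge. Dosing: one dose, 5.6 µM nominal. Measured by: Fluo-8 fluorescence. Read-out: % inhibition. Benchmarks: ATP wells versus no-ATP DMSO wells. Repeats: no replicates.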
V1R ag counter: V1a receptor agonism, counter-screen for OXTR agonists; actives 0.25% (n = 320,000); AID 2797; CHO-V1R cells, Fluo-8 calcium fluorescence, agonist mode; 0% DMSO, 100% 3 nM vasopressin; activation, % at 3 µM;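 active = activation above the mean activation of all tested compounds plus 3 SD, per screening run, cut at about 20% in these data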;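 also: signal is peak over basal fluorescence ratio across a 100 second FLIPR read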
Target sequence (P37288 whole entry, looked up): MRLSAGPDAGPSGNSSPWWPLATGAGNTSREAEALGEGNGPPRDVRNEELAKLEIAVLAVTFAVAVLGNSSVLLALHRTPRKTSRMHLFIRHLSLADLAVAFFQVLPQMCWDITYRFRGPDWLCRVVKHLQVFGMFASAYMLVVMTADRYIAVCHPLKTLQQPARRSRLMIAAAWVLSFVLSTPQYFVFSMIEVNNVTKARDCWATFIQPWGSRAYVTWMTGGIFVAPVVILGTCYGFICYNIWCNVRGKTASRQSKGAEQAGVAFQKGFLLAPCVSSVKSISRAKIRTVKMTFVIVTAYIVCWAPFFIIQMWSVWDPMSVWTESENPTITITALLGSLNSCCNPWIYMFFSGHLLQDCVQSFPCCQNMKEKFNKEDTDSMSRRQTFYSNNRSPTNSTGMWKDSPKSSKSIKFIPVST
OX1R antag-1: OX1R (human) antagonism; OX1R-expressing cells, FRET antagonist read-out; inhibition, % at 6.6 µM; actives 1.8% (n = 330,000); in the data active = inhibition mostly above about 38%, no sharp cut-off; inactive = mostly below about 40%;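 also: 0% = agonist challenge alone and 100% = reference antagonist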
OXTR agonist: agonists of human oxytocin receptor; P30559; CHO-OTR cells, Fluo-8 calcium fluorescence; normalized: DMSO 0%, oxytocin 100%; activation, % at 3 µM; actives 0.32% (n = 320,000); AID 2435;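 active = activation above the mean of all tested compounds plus 3 SD, cutoff set per screening run, cut at about 20% in these data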;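 also: peak over basal fluorescence ratio from a 100 s FLIPR kinetic read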
OX1R antag-2: blocks the human orexin 1 receptor. O43613. CHO/OX1R cells, Fluo-8 calcium fluorescence, orexin A. inhibition, % at 5 µM. actives 0.43% (n = 330,000). AID 434989;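 active = inhibition above its plate's threshold, mean inhibition of all tested compounds on the plate plus 3 SD, cut at about 37% in these data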;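 also: 0% = orexin A challenge wells and 100% = SB-334867-A antagonist wells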
OXTR potentiate: potentiates the human oxytocin receptor response; P30559; actives 0.061% (n = 320,000); CHO-OTR cells, Fluo-8 calcium fluorescence, potentiator mode; 0% = oxytocin EC15, 100% = EC100; activation, % at 3 µM;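 active = activation above that plate's cutoff, the mean activation of tested compounds plus 3 SD, cut at about 6.6% in these data, passing the limit was not always enough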;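 also: 100% uses oxytocin at 75 nM as the full agonist control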
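Assay system: CHO cell line stably expressing human OTR | Also added: Oxytocin at about EC15, sub-maximal agonist stimulus | Times: Compound 6 min at room temperature before oxytocin, 100 s read | Measured by: Fluo-8 intracellular calcium fluorescence, ex 470-495, em 515-575 nm | Controls: EC15 oxytocin alone as 0%, 75 nM oxytocin as 100%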
The depositor's hits bear a star; · = no result shown. In the library only some 2.7% were active in any assay of this set; here they are far more common.

SMILES | CHO parental Ca | V1R ag counter | OX1R antag-1 | OXTR agonist | OX1R antag-2 | OXTR potentiate
COc1ccc(NC(=O)C(OC(=O)c2cnccn2)c2ccccc2)cc1Cl (centres undefined) | -11.3 | -0.7 | 23.5 | -0.7 | -12.4 | -11.6
Cc1cc(C)c[n+](-c2[nH]c(=O)sc2/C=N/N=C(\[O-])c2cccnc2)c1 | 13.3 | 1.9 | 19.2 | 0.8 | -15.8 | -8.3
C/C(Cn1nc([N+](=O)[O-])cc1C)=N\NC(=O)c1cccc(Br)c1 | -8.9 | -0.5 | 54.3 | 0.0 | -21.4 | -2.0
O=C(Nc1nnc(-c2ccco2)o1)c1ccc([N+](=O)[O-])s1 | -6.8 | 0.2 | 66.0* | -1.5 | -7.0 | -8.9
CC1CCN(S(=O)(=O)c2ccc(NC(=O)CCN3C(=O)C4CC=CCC4C3=O)cc2)CC1 (centres undefined) | -27.7 | 5.5 | -2.2 | 3.9 | -11.5 | -7.7
NC(CO)(CO)COCc1ccccc1 | -10.4 | -0.2 | 6.2 | -0.1 | 6.7 | -7.2
CCCCN(C(=O)c1ccc([N+](=O)[O-])s1)c1c(N)n(CCCC)c(=O)[nH]c1=O | -9.2 | -0.5 | 62.6* | 1.8 | -20.9 | 3.0
Cc1nn(-c2nc3ccccc3s2)c(C)c1Oc1ccccc1O | 31.5* | 0.1 | 37.9 | -1.1 | 67.0* | -14.9
COc1cc2c(cc1OC)C(c1ccccc1)N(C(=O)c1ccccc1)CC2 (centres undefined) | -12.1 | -1.2 | -0.7 | -2.2 | -33.0 | -5.7
CCc1cc(=O)oc2cc(C)cc(OC(C)C(=O)NCc3ccccn3)c12 (centres undefined) | -14.9 | 0.0 | 10.8 | -0.1 | -15.7 | -2.8
CCOC(=O)C1CCCN(S(=O)(=O)c2ccc(S(=O)(=O)N(CC)CC)cc2)C1 (centres undefined) | 51.1* | 8.2 | 46.3 | 11.5 | 47.5* | -10.8
COc1cccc(/C=N/Nc2snc(SC)c2C#N)c1 | -7.4 | 1.8 | 66.8* | 2.3 | 3.9 | -12.0
Cc1ccc(C(=O)NCCNS(=O)(=O)c2ccccc2)cn1 | 1.5 | -0.8 | 13.8 | -0.4 | -14.0 | -5.6
Cc1c(C(=O)N2CCOCC2)sc(NC(=O)CCl)c1C#N | -2.0 | 0.9 | 11.0 | 0.8 | -15.0 | -2.4
CC(NC(=O)COC(=O)c1cn(-c2ccccc2)nc1-c1cccs1)c1ccccc1 (centres undefined) | -6.9 | 0.7 | 64.0* | 0.2 | 10.4 | -2.7
O=C(NCCc1ccc(OC(F)F)cc1)C1CC(=O)N(c2ccc3c(c2)OCCO3)C1 (centres undefined) | -15.1 | 2.2 | 7.8 | 1.8 | -12.7 | -7.1
O=C(O)c1cccc(-n2cccc2/C=C/[N+](=O)[O-])c1 | 0.8 | -0.1 | 19.2 | -1.1 | 18.2 | -2.7
O=C(NCC(=O)N1CCN(c2ncccn2)CC1)c1ccccc1OC(F)F | -9.4 | 1.1 | 12.1 | 0.6 | -21.7 | -2.1
COC(=O)/C(C#N)=C1/C=Cc2ccccc2N1C | -3.6 | -0.1 | 60.5* | -0.9 | -34.0 | 0.3
O=S(=O)(NCC1CCCO1)c1ccc(Cl)cc1 (centres undefined) | -0.9 | 1.0 | -1.3 | 1.7 | -6.6 | 2.8
O=c1c2ccccc2oc2ccc(-c3ccc4[nH]ccc4c3)cc12 | 11.9 | 0.1 | 53.7 | 0.8 | -14.7 | -6.7
O=C(Nc1ccc(Cl)cn1)C1CCCN1S(=O)(=O)c1cccc2ccccc12 (centres undefined) | -9.8 | 0.2 | 63.6* | -0.6 | 2.5 | -3.3
O=C(Nc1ccc2nc3n(c(=O)c2c1)CCCCC3)c1cc([N+](=O)[O-])ccc1F | -15.0 | 0.7 | 39.2 | -1.0 | -16.0 | -8.1
COCCOc1nc2c(c(=O)n(C)c(=O)n2C)n1Cc1cccc(OC)c1 | 44.8* | 5.8 | 5.3 | 3.7 | -6.8 | -13.6
CCOC(=O)c1cccc(NC(=O)CCS(=O)(=O)c2ccc(Br)s2)c1 | -17.3 | 0.8 | 45.7* | -1.9 | -10.5 | -11.3
SMILES | CHO parental Ca | V1R ag counter | OX1R antag-1 | OXTR agonist | OX1R antag-2 | OXTR potentiate
Cn1c(=O)c(C(=O)NCc2ccc(Cl)cc2)c(O)c2ccccc21 | 0.0 | 0.4 | 12.4 | 0.3 | -17.1 | -4.8
COCc1c(C(=O)NCCOc2ccc(Cl)cc2)oc2ccccc12 | -24.0 | 0.2 | 34.4* | -1.6 | -8.4 | -3.8
COc1cccc(NC(=O)CN(C)C(=O)CN2C(=O)c3ccc([N+](=O)[O-])cc3C2=O)c1 | -12.7 | 0.4 | 47.9* | 0.6 | -2.3 | -1.6
O=C(NCC1COc2ccccc2O1)c1ccc(Cl)c(S(=O)(=O)N2CCCC2)c1 (centres undefined) | -14.1 | 9.3 | 34.5* | 8.4 | 30.6 | -9.3
Cc1nc2ccccc2c2c1CC(C(C)(Cl)Br)O2 (centres undefined) | 50.8* | 3.3 | 44.5 | 3.6 | 16.0 | -3.7
Cc1cc(/C=N/n2cnnc2)c(C)n1-c1ccc(OCc2ccccc2F)cc1 | 56.1* | 5.9 | 22.6 | 1.8 | 19.6 | -15.6
O=S(=O)(c1ccc(Cl)cc1)N1CCCc2ccccc21 | -22.5 | 0.6 | 18.3 | -1.8 | -29.2 | -10.9
C[C@H]1CN([C@@H](C)CO)C(=O)c2cc(NC(=O)C3CCCCC3)ccc2O[C@H]1CN(C)S(=O)(=O)c1ccccc1 | -21.2 | 0.0 | 12.9 | -0.7 | -26.8 | -5.5
O=C(COc1ncnc2ccccc12)NC1CCCC1 | -9.3 | 0.6 | -0.5 | 0.1 | -8.0 | 1.9
CC(=O)OCCn1c(=O)c2cc3c(=O)n(CCOC(C)=O)c(=O)c3cc2c1=O | 2.4 | -0.6 | 67.9* | -0.2 | -7.0 | -10.4
COc1cc2c(C#CCCO)c(-c3ccsc3)oc(=O)c2cc1OC | -17.1 | -0.1 | 61.4* | -0.8 | -6.3 | -5.2
CCOC(=O)C1CCCN(C2=NC(=O)/C(=C/c3ccc(N(C)C)cc3)S2)C1 (centres undefined) | 7.8 | 34.2* | 21.7 | 35.4* | 13.8 | -23.4
O=C(Cc1ccccc1)NNc1c2ccccc2nc2ccccc12 | -18.7 | -0.8 | 30.6 | -1.5 | -11.8 | -2.7
O=C(NCC1(N2CCCCC2)CCCCC1)c1cccc(S(=O)(=O)Nc2ccc(F)cc2)c1 | -25.3 | 1.9 | 6.3 | 4.6 | -26.7 | -5.1
CN(C)/C=C1\C=C2C(=O)c3ccccc3N2C1=O | 50.2* | 95.2* | 9.5 | 436.2* | 46.5* | -21.8
COc1cc(OC)cc(C(=O)NNS(=O)(=O)c2ccc(F)cc2)c1 | -7.6 | -0.6 | 9.2 | 0.8 | -15.8 | 1.0
Cc1ccsc1CN(C)C(=O)C(NC(=O)c1cccc(S(=O)(=O)N2CCOCC2)c1)C(C)C (centres undefined) | -31.1 | -0.4 | 5.4 | -0.9 | -22.5 | -3.0

Screening data from PubChem BioAssay.
